Experimental data gathered from unrelated publications.
Compare with care: the assays were run in different laboratories.
Target: Mitogen-activated protein kinase kinase kinase 12 (MAP3K12, Homo sapiens, UniProt Q12852)
One construct used (Q12852 1-859): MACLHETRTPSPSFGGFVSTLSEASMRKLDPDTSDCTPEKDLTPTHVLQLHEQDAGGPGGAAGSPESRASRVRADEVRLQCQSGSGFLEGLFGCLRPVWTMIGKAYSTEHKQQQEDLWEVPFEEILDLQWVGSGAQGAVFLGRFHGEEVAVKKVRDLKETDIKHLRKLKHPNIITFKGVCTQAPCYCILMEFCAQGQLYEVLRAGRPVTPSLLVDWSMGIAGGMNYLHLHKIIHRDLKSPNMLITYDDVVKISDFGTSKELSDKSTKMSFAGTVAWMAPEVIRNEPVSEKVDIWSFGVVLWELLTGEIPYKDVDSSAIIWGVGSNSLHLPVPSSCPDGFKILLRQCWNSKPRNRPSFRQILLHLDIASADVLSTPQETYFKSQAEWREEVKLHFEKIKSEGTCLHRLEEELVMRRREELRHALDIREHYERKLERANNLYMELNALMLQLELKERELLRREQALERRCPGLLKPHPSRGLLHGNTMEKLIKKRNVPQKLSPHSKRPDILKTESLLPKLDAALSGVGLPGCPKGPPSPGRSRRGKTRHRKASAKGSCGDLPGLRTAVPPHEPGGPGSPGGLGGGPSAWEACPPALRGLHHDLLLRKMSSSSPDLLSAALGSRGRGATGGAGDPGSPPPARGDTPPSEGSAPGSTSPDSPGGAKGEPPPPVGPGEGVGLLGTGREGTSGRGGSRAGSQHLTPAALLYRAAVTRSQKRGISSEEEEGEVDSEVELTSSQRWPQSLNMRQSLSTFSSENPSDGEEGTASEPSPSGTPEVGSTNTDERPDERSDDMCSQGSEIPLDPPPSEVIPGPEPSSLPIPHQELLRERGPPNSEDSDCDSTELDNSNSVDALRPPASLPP

N[C@@H]1CCN(c2nccc(-c3cnn4ncccc34)n2)C1
remaining binding (binding; 1 µM): 100%

Cc1ccc(C(=O)Nc2ccc(CN3CCN(C)CC3)c(C(F)(F)F)c2)cc1C#Cc1cnc2cccnn12
remaining activity (enzyme activity; inhibitor; 23.5 nM): 76%

O=C(Nc1cnn(-c2csc(C(=O)NC3COC3)c2)c1)Nc1ccccc1Cl
remaining activity (enzyme activity; inhibitor; 5 µM): 96.5%

Nc1ncnc2occ(-c3ccc(NC(=O)Nc4cc(C(F)(F)F)ccc4F)cc3)c12
remaining signal (cell-free assay; inhibitor; 20 µM): 17%

CC(C)(O)[C@H]1CC[C@H](Nc2ccc3ncc(-c4cccc(C(F)(F)F)c4)n3n2)CC1
remaining activity (enzyme activity; inhibitor; 1 µM): 73%

O=C(Nc1cccnn1)N1CCC(=Cc2cccc(Oc3ccc(C(F)(F)F)cn3)c2)CC1
remaining binding (cell-free assay; competition with immobilised ligand; 1 µM): 100%

CC/C(=N\NC(=O)NCc1cccc(O)c1)c1ccc(O)c(C)c1O
inhibition (enzyme activity; inhibitor; 0.1 µM): 0.4%

O=C(Nc1cnn(-c2csc(C(=O)NC3COC3)c2)c1)Nc1c(F)cccc1Cl
remaining activity (enzyme activity; inhibitor; 5 µM): 82.2%

COc1ccc2cc(OCC3(C(=O)O)CN(C(=O)c4ccc(F)cc4)C3)ccc2c1
remaining binding (cell-free assay; competition with immobilised ligand; 1 µM): 97%

COc1ccnn2ncc(-c3ccnc(N(C)C)n3)c12
remaining binding (binding; 1 µM): 97%
